{"source": "ChEMBL document CHEMBL4130564", "about": "“Indolylalkyltriphenylphosphonium Analogues Are Membrane-Depolarizing Mycobactericidal Agents” (ACS Med Chem Lett, 2017)", "key": {"[1]": {"system": "Mycobacterium tuberculosis", "assay": "Bactericidal activity against Mycobacterium bovis BCG ATCC 35734 assessed as reduction in membrane potential by measuring red to green fluorescent ratio at 100 uM measured at 3 hrs by DiOC2-dye based fluorescence assay", "assay_type": "functional, organism-based", "settings": "BCG str. ATCC 35743"}, "[2]": {"system": "Mycobacterium tuberculosis", "assay": "Bactericidal activity against Mycobacterium bovis BCG ATCC 35734 assessed as suppression of reductive capacity by measuring decrease in formazan formation at 100 uM after 0.5 to 1 hr by MTT reduction assay", "assay_type": "functional", "parameters": "scale not given: the % may be the effect or the level left", "in_short": "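BCG cultures exposed to 0.2–100 μM for 30 min and 1 h, then MTT added; formazan production read at 595 nm against drug-free basal absorbance; CCCP 100 μM reference; representative of two independent experiments.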"}}, "note": "The source made the active and inactive calls. No cut-off for these calls is given here.", "data": [{"smiles": "N#CC(C#N)=NNc1cccc(Cl)c1", "note": "[CARBONYL CYANIDE M-CHLOROPHENYLHYDRAZONE]", "values": [{"measurement": "Activity", "setting": "[1]", "value": "Active"}, {"measurement": "Activity", "setting": "[2]", "value": 50, "unit": "%"}]}]}
